Laboratory results from ChEMBL document CHEMBL1142891, “Lead discovery and optimization of T-type calcium channel blockers” (Bioorg Med Chem, 2007).

Key:
Assay type in all cases: cell-based
[1] = biological target: T1, Voltage-dependent T-type calcium channel subunit alpha-1G (Homo sapiens, UniProt O43497); assay: Inhibition of T type calcium channel subunit alpha1G expressed in HEK293 cells assessed as effect on KCl-induced increase in intracellular calcium level at 10 uM by FDSS assay
How it was run: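 HEK293 cells stably co-expressing α1G and Kir2.1 were plated at 40,000 cells/well and used the next day. Loaded 60 min at room temperature with 5 µM fluo3/AM plus 0.001% Pluronic F-127 in HEPES buffer (1.8 mM CaCl2, pH 7.4). Depolarized with 70 mM KCl in buffer containing 10 mM CaCl2; the rise in intracellular Ca2+ was read by fluorescence.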

[2] = biological target: T1, Voltage-dependent T-type calcium channel subunit alpha-1G; assay: Inhibition of T type calcium channel subunit alpha-1G expressed in HEK293 cells assessed as effect on T-type calcium currents by patch clamp method
How it was run: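 Whole-cell patch clamp on HEK293 cells expressing α1G. Electrodes of 3-4 MΩ held internal solution (mM): 130 KCl, 11 EGTA, 5 Mg-ATP, 10 HEPES, pH 7.4. External solution (mM): 140 NaCl, 2 CaCl2, 10 HEPES, 10 glucose, pH 7.4. Currents evoked every 15 s by a 50 ms step from -100 to -30 mV. Read-out was peak current; IC50 from dose-response fits.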

[3] = biological target: T1, Voltage-dependent T-type calcium channel subunit alpha-1G; assay: Inhibition of T type calcium channel subunit alpha-1G expressed in HEK293 cells assessed as effect on T-type calcium currents at 10 uM by patch clamp method
[4] = biological target: Voltage-dependent T-type calcium channel subunit alpha-1H (Homo sapiens) (UniProt O95180); assay: Inhibition of T type calcium channel subunit alpha-1H expressed in Xenopus oocytes at 100 uM by FDSS assay; conditions: Oocyte
Sequence of Voltage-dependent T-type calcium channel subunit alpha-1H (Homo sapiens) (O95180 whole entry): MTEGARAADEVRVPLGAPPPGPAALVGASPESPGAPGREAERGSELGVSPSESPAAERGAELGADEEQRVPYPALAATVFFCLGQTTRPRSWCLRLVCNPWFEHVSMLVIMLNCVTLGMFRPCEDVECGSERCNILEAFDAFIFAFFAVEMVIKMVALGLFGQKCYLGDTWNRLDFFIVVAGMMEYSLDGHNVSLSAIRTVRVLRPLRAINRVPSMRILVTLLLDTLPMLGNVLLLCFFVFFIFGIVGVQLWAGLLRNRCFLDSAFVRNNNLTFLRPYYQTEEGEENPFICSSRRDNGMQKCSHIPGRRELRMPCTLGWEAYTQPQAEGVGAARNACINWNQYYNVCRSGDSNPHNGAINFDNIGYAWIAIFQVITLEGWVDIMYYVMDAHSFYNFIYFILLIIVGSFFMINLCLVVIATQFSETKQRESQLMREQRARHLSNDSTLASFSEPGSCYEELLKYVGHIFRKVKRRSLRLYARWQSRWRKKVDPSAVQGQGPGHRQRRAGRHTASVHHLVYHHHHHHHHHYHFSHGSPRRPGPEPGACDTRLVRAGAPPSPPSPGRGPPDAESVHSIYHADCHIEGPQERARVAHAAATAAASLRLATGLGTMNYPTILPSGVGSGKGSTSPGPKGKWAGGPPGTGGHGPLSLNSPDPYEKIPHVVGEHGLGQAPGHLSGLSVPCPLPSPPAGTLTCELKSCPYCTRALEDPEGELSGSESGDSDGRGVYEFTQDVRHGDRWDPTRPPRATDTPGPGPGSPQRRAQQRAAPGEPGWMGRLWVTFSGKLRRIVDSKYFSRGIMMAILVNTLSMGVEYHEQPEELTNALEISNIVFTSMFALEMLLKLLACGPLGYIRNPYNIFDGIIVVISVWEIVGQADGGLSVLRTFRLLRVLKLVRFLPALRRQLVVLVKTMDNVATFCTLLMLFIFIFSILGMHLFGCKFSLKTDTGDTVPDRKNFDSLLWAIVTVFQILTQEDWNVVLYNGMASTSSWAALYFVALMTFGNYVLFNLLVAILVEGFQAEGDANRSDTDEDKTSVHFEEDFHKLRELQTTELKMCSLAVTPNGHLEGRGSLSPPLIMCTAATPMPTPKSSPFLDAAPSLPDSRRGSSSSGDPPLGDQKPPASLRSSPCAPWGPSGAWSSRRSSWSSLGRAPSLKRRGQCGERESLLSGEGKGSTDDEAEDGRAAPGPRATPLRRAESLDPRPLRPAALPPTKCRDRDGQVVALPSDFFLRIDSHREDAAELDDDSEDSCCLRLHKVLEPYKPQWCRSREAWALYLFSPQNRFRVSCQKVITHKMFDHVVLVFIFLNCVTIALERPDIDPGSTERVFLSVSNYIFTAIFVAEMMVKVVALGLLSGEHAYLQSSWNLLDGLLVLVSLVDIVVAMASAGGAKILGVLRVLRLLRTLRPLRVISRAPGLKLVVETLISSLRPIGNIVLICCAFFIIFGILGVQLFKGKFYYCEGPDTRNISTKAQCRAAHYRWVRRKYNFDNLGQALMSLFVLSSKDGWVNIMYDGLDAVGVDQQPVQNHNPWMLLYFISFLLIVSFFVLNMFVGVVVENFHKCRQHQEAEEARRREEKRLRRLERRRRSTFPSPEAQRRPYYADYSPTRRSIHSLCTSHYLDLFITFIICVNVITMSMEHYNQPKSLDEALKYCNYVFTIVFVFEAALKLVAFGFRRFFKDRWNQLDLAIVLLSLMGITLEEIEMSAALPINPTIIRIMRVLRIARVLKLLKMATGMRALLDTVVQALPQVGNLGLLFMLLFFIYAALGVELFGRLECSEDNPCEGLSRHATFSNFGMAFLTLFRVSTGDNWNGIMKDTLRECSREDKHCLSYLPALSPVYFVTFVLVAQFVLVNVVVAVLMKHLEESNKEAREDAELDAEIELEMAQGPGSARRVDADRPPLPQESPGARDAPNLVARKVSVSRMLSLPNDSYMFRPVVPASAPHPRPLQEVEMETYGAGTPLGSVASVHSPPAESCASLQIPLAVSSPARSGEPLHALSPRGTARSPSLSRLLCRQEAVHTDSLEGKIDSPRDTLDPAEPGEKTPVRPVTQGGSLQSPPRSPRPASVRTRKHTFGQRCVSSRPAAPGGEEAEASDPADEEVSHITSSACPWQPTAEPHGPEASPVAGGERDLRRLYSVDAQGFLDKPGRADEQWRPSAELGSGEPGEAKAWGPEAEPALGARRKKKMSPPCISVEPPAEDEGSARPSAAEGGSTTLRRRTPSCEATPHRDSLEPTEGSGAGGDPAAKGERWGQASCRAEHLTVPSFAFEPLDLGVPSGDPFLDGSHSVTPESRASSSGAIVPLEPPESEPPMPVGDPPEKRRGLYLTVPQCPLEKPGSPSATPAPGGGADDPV

T1 sequence (O43497 whole entry): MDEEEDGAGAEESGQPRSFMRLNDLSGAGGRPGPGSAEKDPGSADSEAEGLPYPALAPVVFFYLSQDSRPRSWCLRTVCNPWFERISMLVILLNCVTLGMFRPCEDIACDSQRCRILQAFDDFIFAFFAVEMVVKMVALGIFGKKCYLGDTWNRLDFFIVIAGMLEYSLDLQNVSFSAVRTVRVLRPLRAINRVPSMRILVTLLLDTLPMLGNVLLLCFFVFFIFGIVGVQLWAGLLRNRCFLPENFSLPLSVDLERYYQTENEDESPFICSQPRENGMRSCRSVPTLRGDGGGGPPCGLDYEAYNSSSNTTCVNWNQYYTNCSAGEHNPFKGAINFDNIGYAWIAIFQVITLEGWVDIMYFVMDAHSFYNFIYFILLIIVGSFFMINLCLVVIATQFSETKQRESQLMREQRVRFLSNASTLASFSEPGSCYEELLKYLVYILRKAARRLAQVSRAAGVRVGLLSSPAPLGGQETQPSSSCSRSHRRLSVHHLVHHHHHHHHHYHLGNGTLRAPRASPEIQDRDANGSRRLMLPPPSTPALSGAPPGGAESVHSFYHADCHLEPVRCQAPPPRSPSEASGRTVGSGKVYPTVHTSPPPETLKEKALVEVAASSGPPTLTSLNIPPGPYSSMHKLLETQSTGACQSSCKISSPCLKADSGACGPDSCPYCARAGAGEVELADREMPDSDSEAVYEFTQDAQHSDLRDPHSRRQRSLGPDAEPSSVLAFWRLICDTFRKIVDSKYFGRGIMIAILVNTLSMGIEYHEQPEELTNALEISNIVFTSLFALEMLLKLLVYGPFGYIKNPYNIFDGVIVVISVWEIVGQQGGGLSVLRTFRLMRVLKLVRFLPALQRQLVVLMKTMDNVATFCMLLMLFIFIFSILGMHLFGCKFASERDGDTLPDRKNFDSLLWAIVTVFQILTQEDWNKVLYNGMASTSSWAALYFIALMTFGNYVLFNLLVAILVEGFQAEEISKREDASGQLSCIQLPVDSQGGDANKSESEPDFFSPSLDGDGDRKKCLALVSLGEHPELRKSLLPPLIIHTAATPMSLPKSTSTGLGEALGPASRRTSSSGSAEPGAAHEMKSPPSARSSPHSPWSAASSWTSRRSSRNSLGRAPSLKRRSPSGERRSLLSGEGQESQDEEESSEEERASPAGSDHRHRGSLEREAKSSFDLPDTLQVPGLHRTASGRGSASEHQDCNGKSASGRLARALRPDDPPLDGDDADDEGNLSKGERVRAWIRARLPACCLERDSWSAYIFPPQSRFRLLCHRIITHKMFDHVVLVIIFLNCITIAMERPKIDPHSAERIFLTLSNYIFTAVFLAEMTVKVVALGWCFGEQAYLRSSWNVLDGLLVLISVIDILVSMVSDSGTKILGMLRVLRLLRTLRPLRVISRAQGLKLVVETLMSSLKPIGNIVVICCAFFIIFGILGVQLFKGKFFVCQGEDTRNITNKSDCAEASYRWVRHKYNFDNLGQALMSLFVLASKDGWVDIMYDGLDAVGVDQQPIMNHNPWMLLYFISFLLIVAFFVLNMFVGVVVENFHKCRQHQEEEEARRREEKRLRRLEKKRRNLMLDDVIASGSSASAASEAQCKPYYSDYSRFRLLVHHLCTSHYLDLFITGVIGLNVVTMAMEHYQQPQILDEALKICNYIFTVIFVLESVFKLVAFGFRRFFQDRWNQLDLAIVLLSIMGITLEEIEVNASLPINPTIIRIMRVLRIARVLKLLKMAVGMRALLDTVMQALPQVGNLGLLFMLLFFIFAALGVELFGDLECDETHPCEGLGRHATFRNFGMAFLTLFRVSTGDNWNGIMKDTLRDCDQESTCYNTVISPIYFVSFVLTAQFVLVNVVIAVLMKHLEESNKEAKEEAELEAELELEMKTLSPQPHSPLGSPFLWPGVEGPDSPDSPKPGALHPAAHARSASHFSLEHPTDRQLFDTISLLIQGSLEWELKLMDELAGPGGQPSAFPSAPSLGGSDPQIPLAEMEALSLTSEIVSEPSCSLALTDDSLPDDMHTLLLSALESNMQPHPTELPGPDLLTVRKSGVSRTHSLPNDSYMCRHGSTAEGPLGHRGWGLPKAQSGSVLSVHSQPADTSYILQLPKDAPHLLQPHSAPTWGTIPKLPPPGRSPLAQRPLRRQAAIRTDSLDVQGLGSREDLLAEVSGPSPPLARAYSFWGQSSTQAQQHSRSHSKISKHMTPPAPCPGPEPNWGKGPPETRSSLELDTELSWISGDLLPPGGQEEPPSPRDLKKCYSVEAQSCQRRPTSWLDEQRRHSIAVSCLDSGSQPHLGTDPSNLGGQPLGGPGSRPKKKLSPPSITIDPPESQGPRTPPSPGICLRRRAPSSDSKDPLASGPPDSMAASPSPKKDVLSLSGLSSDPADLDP

Structure (SMILES) | inhibition [1] | IC50 [2] | inhibition [3] | inhibition [4]
CCN1CCN(CCCCC(=O)N2CCN(CC(=O)Nc3cccc(C)c3)CC2)CC1 | -1.36% | – | – | –
O=C(CCCN1CCN(Cc2ccc(Cl)cc2)CC1)Nc1cc(Cl)c(Cl)c(Cl)c1 | 27.5% | – | – | –
O=C(CCCCN1CCN(Cc2ccc(Cl)c(Cl)c2)CC1)Nc1ccccc1Cl | 55.9% | 1.01 µM | 91% | –
COc1cccc(N2CCN(CCCC(=O)Nc3cc(Cl)c(Cl)c(Cl)c3)CC2)c1 | 21.6% | – | – | –
O=C(CCCN1CCN(c2ccccc2)CC1)Nc1ccc(F)cc1F | 36.8% | – | – | –
O=C(CN1CCN(C(=O)CCCCN2CCN(Cc3ccc(Cl)cc3)CC2)CC1)Nc1ccccc1Cl | 26.2% | – | – | –
O=C(CCCN1CCN(Cc2ccccc2)CC1)Nc1ccc(Cl)cc1Cl | 44.9% | 3.14 µM | 79.3% | –
O=C(CCN1CCN(c2ccccc2)CC1)Nc1ccc(F)cc1F | 33.2% | – | – | –
O=C(CCN1CCN(c2ccccc2Cl)CC1)Nc1ccc(F)cc1F | 28.4% | – | – | –
O=C(CCCN1CCN(Cc2ccc(Cl)c(Cl)c2)CC1)Nc1ccc(F)cc1F | 59.9% | – | – | –
O=C(CCCN1CCN(c2ccccc2F)CC1)Nc1cc(Cl)c(Cl)c(Cl)c1 | 20.1% | – | – | –
O=C(CCCN1CCN(c2ccccc2)CC1)Nc1cc(Cl)c(Cl)c(Cl)c1 | 38.3% | – | – | –
O=C(CN1CCN(C(=O)CCCCN2CCN(c3ccc(F)cc3)CC2)CC1)Nc1ccccc1Cl | 34.9% | – | – | –
O=C(CCCN1CCN(Cc2ccccc2)CC1)Nc1cc(Cl)c(Cl)c(Cl)c1 | 49.4% | – | – | –
N#Cc1ccccc1N1CCN(CCCCC(=O)N2CCN(CC(=O)Nc3ccccc3Cl)CC2)CC1 | 7.38% | – | – | –
O=C(CCCN1CCN(Cc2ccccc2)CC1)Nc1ccc(F)cc1F | 23.2% | – | – | –
O=C(CN1CCN(C(=O)CCCCN2CCN(Cc3cccc(Cl)c3)CC2)CC1)Nc1ccccc1Cl | 40.9% | – | – | –
O=C(CN1CCN(C(=O)CCCCN2CCN(Cc3ccccc3)CC2)CC1)Nc1ccccc1Cl | 15.9% | – | – | –
COc1cccc(N2CCN(CCCCC(=O)N3CCN(CC(=O)Nc4ccccc4Cl)CC3)CC2)c1 | 26.1% | – | – | –
O=C(CCCCN1CCN(Cc2cccc(Cl)c2)CC1)N1CCN(c2ccccc2F)CC1 | 48.8% | 2.44 µM | 87.1% | –
CN1CCN(CCCCC(=O)N2CCN(CC(=O)Nc3cccc(Cl)c3)CC2)CC1 | – | – | – | < 1%
O=C(CCCN1CCN(Cc2c(F)cccc2Cl)CC1)Nc1ccc(Cl)cc1Cl | 49.6% | 2.4 µM | 89.6% | –
O=C(CCCN1CCN(Cc2cccc(Cl)c2)CC1)Nc1ccc(F)cc1F | 30.2% | – | – | –
O=C(CN1CCN(C(=O)CCCCN2CCN(c3ccccc3)CC2)CC1)Nc1cccc(C(F)(F)F)c1 | – | – | – | 53%
O=C(CCCN1CCN(Cc2cccc(Cl)c2)CC1)Nc1cc(Cl)c(Cl)c(Cl)c1 | 37% | – | – | –
COc1cccc(N2CCN(CCCC(=O)Nc3ccc(F)cc3F)CC2)c1 | 40.6% | – | – | –
O=C(CCN1CCN(Cc2ccccc2)CC1)Nc1ccc(F)cc1F | 21.1% | – | – | –

Structure (SMILES) | inhibition [1] | IC50 [2] | inhibition [3] | inhibition [4]
O=C(CCCN1CCN(Cc2ccc(Cl)c(Cl)c2)CC1)Nc1ccc(Cl)cc1Cl | 47.6% | 0.75 µM | 94.4% | –
O=C(CCCN1CCN(Cc2c(F)cccc2Cl)CC1)Nc1ccc(F)cc1F | 38.9% | – | – | –
O=C(CCCN1CCN(Cc2c(F)cccc2Cl)CC1)Nc1ccc(Cl)cc1 | 39.8% | 3.27 µM | 72.8% | –
CN1CCN(CCCCC(=O)N2CCN(CC(=O)Nc3cccc(C(F)(F)F)c3)CC2)CC1 | – | – | – | < 1%
COc1cccc(N2CCN(CCCC(=O)Nc3ccc(Cl)cc3)CC2)c1 | 40.6% | 2.78 µM | 84.1% | –
O=C(CCCN1CCN(c2ccccc2Cl)CC1)Nc1cc(Cl)c(Cl)c(Cl)c1 | 13.6% | – | – | –
O=C(CCCCN1CCN(Cc2ccc(Cl)cc2)CC1)N1CCN(c2ccccc2)CC1 | 50.4% | 3.4 µM | 79.7% | –
O=C(CCN1CCN(Cc2c(F)cccc2Cl)CC1)Nc1ccc(F)cc1F | 29.7% | – | – | –
COc1cccc(N2CCN(CCC(=O)Nc3ccc(F)cc3F)CC2)c1 | 29.5% | – | – | –
O=C(CCCN1CCN(c2ccccc2F)CC1)Nc1ccc(F)cc1F | 32.2% | – | – | –
O=C(CCCN1CCN(c2cccc(Cl)c2)CC1)Nc1ccc(Cl)cc1Cl | 38.1% | 1.01 µM | 95.4% | –
O=C(CCCN1CCN(Cc2ccc(Cl)cc2)CC1)Nc1ccc(Cl)cc1Cl | 61.3% | 0.28 µM | 91.1% | –
O=C(CCCCN1CCN(c2cccc(Cl)c2)CC1)Nc1ccccc1Cl | 54% | 1.91 µM | 93.2% | –
O=C(CN1CCN(C(=O)CCCCN2CCN(c3ccccc3)CC2)CC1)Nc1ccccc1Cl | 25.2% | – | – | –
COc1ccccc1N1CCN(CCCC(=O)Nc2ccc(Cl)cc2)CC1 | 51.8% | 2.61 µM | 84.3% | –
O=C(CCCN1CCN(c2ccc(F)cc2)CC1)Nc1cc(Cl)c(Cl)c(Cl)c1 | 20.7% | – | – | –
O=C(CCCN1CCN(Cc2ccc(Cl)cc2)CC1)Nc1ccc(F)cc1F | 48% | – | – | –
O=C(CCCCN1CCN(Cc2ccc(Cl)cc2)CC1)N1CCN(c2ccccc2F)CC1 | 48.3% | 1.81 µM | 89.7% | –
O=C(CCCN1CCN(Cc2cccc(Cl)c2)CC1)Nc1ccc(Cl)cc1Cl | 50.8% | 1.48 µM | 87.3% | –
O=C(CCN1CCN(c2ccc(F)cc2)CC1)Nc1ccc(F)cc1F | 29.7% | – | – | –
O=C(CCN1CCN(Cc2ccc(Cl)cc2)CC1)Nc1ccc(F)cc1F | 33.2% | – | – | –
O=C(CCCN1CCN(c2ccc(F)cc2)CC1)Nc1ccc(F)cc1F | 38.1% | – | – | –
O=C(CCN1CCN(c2ccccc2F)CC1)Nc1ccc(F)cc1F | 30.3% | – | – | –
O=C(CCCN1CCN(Cc2ccc3c(c2)OCO3)CC1)Nc1ccc(Cl)cc1 | 33.4% | 2.73 µM | 81.9% | –
COc1ccccc1N1CCN(CCCC(=O)Nc2cc(Cl)c(Cl)c(Cl)c2)CC1 | 33.7% | – | – | –
O=C(CCCN1CCN(c2ccccc2F)CC1)Nc1ccc(Cl)cc1Cl | 27.4% | – | – | –
O=C(CCCN1CCN(c2ccccc2)CC1)Nc1ccc(Cl)cc1 | 30.4% | 4.47 µM | 75.1% | –

Structure (SMILES) | inhibition [1] | IC50 [2] | inhibition [3] | inhibition [4]
CCN1CCN(CCCCC(=O)N2CCN(CC(=O)Nc3cccc(C(F)(F)F)c3)CC2)CC1 | – | – | – | 23.6%
O=C(CCCN1CCN(c2ccccc2)CC1)Nc1ccc(Cl)cc1Cl | 38.5% | 4.21 µM | 76.2% | –
O=C(CCN1CCN(c2cccc(Cl)c2)CC1)Nc1ccc(F)cc1F | 26.4% | – | – | –
O=C(CN1CCN(C(=O)CCCCN2CCN(c3ccccc3)CC2)CC1)Nc1cccc(Cl)c1 | – | – | – | 75.3%
O=C(CCCN1CCN(c2cccc(Cl)c2)CC1)Nc1ccc(F)cc1F | 51% | – | – | –
O=C(CCCN1CCN(Cc2ccccc2)CC1)Nc1ccc(Cl)cc1 | 30.8% | 3.52 µM | 78% | –
O=C(CCN1CCN(Cc2ccc(Cl)c(Cl)c2)CC1)Nc1ccc(F)cc1F | 34.6% | – | – | –
O=C(CN1CCN(C(=O)CCCCN2CCN(c3ccccc3F)CC2)CC1)Nc1ccccc1Cl | 22.1% | – | – | –
O=C(CCN1CCN(Cc2cccc(Cl)c2)CC1)Nc1ccc(F)cc1F | 34.7% | – | – | –
O=C(CCCN1CCN(Cc2cccc(Cl)c2)CC1)Nc1ccc(Cl)cc1 | 38.3% | 1.8 µM | 92.4% | –
O=C(CCCN1CCN(c2ccccc2Cl)CC1)Nc1ccc(Cl)cc1 | 37.3% | 6.01 µM | 60.5% | –
O=C(CCCCN1CCN(Cc2ccc(Cl)c(Cl)c2)CC1)N1CCN(c2ccccc2)CC1 | 56.2% | 2.91 µM | 73.8% | –
O=C(CCCN1CCN(c2ccc(Cl)cc2)CC1)Nc1ccc(Cl)cc1 | 48.3% | 2.64 µM | 94.6% | –
O=C(CCCN1CCN(c2ccc(F)cc2)CC1)Nc1ccc(Cl)cc1 | 32.5% | 3.49 µM | 76.1% | –
CCN1CCN(CCCCC(=O)N2CCN(CC(=O)Nc3cccc(Cl)c3)CC2)CC1 | – | – | – | 71.6%
COc1ccccc1N1CCN(CCC(=O)Nc2ccc(F)cc2F)CC1 | 37.1% | – | – | –
COc1ccccc1N1CCN(CCCC(=O)Nc2ccc(F)cc2F)CC1 | 33% | – | – | –
O=C(CCCN1CCN(Cc2ccc(Cl)cc2)CC1)Nc1ccc(Cl)cc1 | 33.6% | 0.37 µM | 92.6% | –
COc1cccc(N2CCN(CCCC(=O)Nc3ccc(Cl)cc3Cl)CC2)c1 | 44.2% | 3.81 µM | 80.3% | –
O=C(CCCN1CCN(Cc2c(F)cccc2Cl)CC1)Nc1cc(Cl)c(Cl)c(Cl)c1 | 35.1% | – | – | –
O=C(CCCN1CCN(Cc2ccc3c(c2)OCO3)CC1)Nc1ccc(Cl)cc1Cl | 49.8% | 1.67 µM | 88.1% | –
O=C(CCCN1CCN(c2cccc(Cl)c2)CC1)Nc1cc(Cl)c(Cl)c(Cl)c1 | 16.8% | – | – | –
O=C(CCCN1CCN(c2ccccc2Cl)CC1)Nc1ccc(F)cc1F | 42% | – | – | –
COc1ccccc1N1CCN(CCCC(=O)Nc2ccc(Cl)cc2Cl)CC1 | 42.7% | 3.34 µM | 79.1% | –
O=C(CCCN1CCN(c2ccccc2F)CC1)Nc1ccc(Cl)cc1 | 36.1% | 3.63 µM | 79.2% | –
